# In ChEMBL document CHEMBL4266041, “Hydroxybiphenylamide GroEL/ES Inhibitors Are Potent Antibacterials against Planktonic and Biofilm Forms of Staphylococcus aureus” (J Med Chem, 2018):
# Calls of active or inactive are those of the source. No cut-off for these calls is given here.
# Experiments:
# HEK293 = test: Cytotoxicity against HEK293 cells assessed as reduction in cell viability after 48 hrs by Alamar Blue reporter assay; details: human, hek293, 48 h
# Klebsiella pneumoniae = test: Antibacterial activity against Klebsiella pneumoniae ATCC 13883 after 6 to 8 hrs by bacterial proliferation assay; assay type: functional, organism-based
# Summary of the method: (§1)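 Bacterial growth inhibition in liquid culture. The highest concentration tested was 100 µM. The mean was back-calculated from the average log value. Values above the top concentration were set 0.1 log unit higher.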
# [1] = Therapeutic index, ratio of CC50 for HEK293 cells to EC50 for methicillin-resistant Staphylococcus aureus ATCC BAA-44; assay type: toxicity; details: human, read-out: Ratio CC50/EC50
# Summary of the method: (§2)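 Ratio of human-cell CC50 to MRSA (ATCC BAA-44) EC50. […] EC50 comes from inhibition of MRSA proliferation in liquid culture. Replicate values were log-transformed, screened for outliers (ROUT, Q 10%), then averaged and back-calculated. Values above 100 µM were entered as 126 µM.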
# Pseudomonas aeruginosa = test: Antibacterial activity against Pseudomonas aeruginosa ATCC 10145 after 24 hrs by bacterial proliferation assay; assay type: functional, organism-based; details: ATCC 10145, 24 h; summary of the method: as §1
# Staphylococcus aureus [2] = test: Bactericidal activity against planktonic growth of Staphylococcus aureus Rosenbach ATCC 25923 preincubated for 24 hrs followed by compound wash out and measured after 24 hrs; assay type: functional, organism-based
# Staphylococcus aureus [3] = test: Antibacterial activity against Staphylococcus aureus ATCC 25923 after 6 to 8 hrs by bacterial proliferation assay; assay type: functional, organism-based
# Enterococcus faecium = test: Antibacterial activity against Enterococcus faecium ATCC 19434 after 24 hrs by bacterial proliferation assay; assay type: functional, organism-based; details: ATCC 19434, 24 h
# [4] = molecular target: T1, Thiosulfate sulfurtransferase (Homo sapiens, UniProt Q16762); test: Inhibition of refolded rhodanese (unknown origin) preincubated with Escherichia coli GroEL/GroES for 60 mins in absence of compound followed by compound addition by spectrometric analysis
# T1 sequence (Q16762 whole entry): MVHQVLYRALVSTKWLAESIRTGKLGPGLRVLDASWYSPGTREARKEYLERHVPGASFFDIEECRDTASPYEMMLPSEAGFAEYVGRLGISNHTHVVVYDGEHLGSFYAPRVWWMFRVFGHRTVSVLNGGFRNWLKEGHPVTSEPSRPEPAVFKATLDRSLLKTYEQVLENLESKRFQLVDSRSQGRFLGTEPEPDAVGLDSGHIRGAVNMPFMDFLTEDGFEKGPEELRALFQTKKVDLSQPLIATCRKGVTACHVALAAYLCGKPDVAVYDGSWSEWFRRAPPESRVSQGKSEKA
# [5] = Therapeutic index, ratio of CC50 for human THLE3 cells to EC50 for methicillin-resistant Staphylococcus aureus ATCC BAA-44; assay type: toxicity; details: read-out: Ratio CC50/EC50; summary of the method: as §2
# Staphylococcus aureus [6] = test: Antibiofilm activity against Staphylococcus aureus Rosenbach ATCC 25923 after 24 hrs by crystal-violet based UV-Vis spectroscopy; assay type: functional, organism-based; details: Rosenbach ATCC 25923, 24 h
# Summary of the method: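 ATCC 25923 colony grown overnight in TSB at 37°C with shaking, precultured 1 h in TSB + 0.5% glucose, then diluted to OD600 0.01. Incubated stagnant at 37°C for 24 h with compound (100 µM–46 nM, 3-fold, DMSO), alongside bacteria-free baseline plates. Wells washed, crystal violet stained 15 min, developed in MeOH:AcOH:H2O, A595.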
# Staphylococcus aureus [7] = test: Bactericidal activity against Staphylococcus aureus Rosenbach ATCC 25923 in biofilms preincubated for 24 hrs followed by compound wash out and measured after 24 hrs; assay type: functional, organism-based
# Summary of the method: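 ATCC 25923 preculture (TSB + 0.5% glucose, OD600 0.01) grown stagnant 24 h at 37°C to form biofilm, without compound. Wells washed 3× with PBS, then fresh TSB added with compound (100 µM–46 nM, 3-fold, DMSO) for 24 h at 37°C. Washed again, then recovered in fresh TSB 24 h at 37°C.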
# Staphylococcus aureus [8] = test: Ratio of EC50 for bactericidal activity against Staphylococcus aureus Rosenbach ATCC 25923 in biofilms to EC50 for planktonic growth of Staphylococcus aureus Rosenbach ATCC 25923; assay type: functional
# [9] = Inhibition of refolded MDH (unknown origin) preincubated with Escherichia coli GroEL/GroES for 45 mins in absence of compound followed by compound addition and measured for 20 to 35 mins by spectrometric analysis
# Staphylococcus aureus [10] = test: Antibacterial activity against methicillin-resistant Staphylococcus aureus ATCC BAA-44 after 6 to 8 hrs by bacterial proliferation assay; assay type: functional, organism-based; details: Staphylococcus aureus, ATCC BAA-44
# Enterobacter cloacae = test: Antibacterial activity against Enterobacter cloacae subsp. cloacae ATCC 13047 after 24 hrs by bacterial proliferation assay; assay type: functional, organism-based; details: subsp. cloacae ATCC 13047, 24 h; summary of the method: as §1
# E. coli GroEL/ES [11] = molecular target: T2, E. coli GroEL/ES (Escherichia coli, UniProt P0A6F5); test: Inhibition of Escherichia coli GroEL expressed in Escherichia coli DH5alpha/Escherichia coli GroES expressed in Escherichia coli BL21 (DE3) assessed as reduction in GroEL/GroES-mediated denatured MDH refolding after 20 to 40 mins by spectrometric analysis
# T2 sequence (P0A6F5 whole entry, looked up): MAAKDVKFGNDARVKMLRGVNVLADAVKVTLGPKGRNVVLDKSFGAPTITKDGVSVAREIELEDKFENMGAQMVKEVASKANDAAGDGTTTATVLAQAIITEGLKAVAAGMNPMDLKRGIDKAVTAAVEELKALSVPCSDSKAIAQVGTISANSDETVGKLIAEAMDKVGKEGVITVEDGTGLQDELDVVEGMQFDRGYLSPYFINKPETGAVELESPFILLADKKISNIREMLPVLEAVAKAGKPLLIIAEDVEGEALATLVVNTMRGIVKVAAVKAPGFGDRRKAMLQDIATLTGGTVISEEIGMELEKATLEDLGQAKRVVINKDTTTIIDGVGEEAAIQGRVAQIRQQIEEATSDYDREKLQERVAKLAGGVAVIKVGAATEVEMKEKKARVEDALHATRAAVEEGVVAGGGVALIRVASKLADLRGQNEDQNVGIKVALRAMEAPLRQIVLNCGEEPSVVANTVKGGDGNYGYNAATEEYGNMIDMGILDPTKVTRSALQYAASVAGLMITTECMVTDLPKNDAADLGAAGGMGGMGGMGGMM
# Summary of the method: (§3)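 Uses E. coli GroEL/ES with a denatured MDH or rhodanese reporter. GroEL first forms a binary complex with the denatured reporter. Refolding is started by adding ATP and GroES, then reporter enzyme activity is read. DMSO is the negative control. IC50 values from replicate curves are log-averaged after ROUT outlier screening.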
# [12] = Cytotoxicity against human THLE3 cells assessed as reduction in cell viability after 48 hrs by Alamar Blue reporter assay; details: 48 h
# Acinetobacter baumannii = test: Antibacterial activity against Acinetobacter baumannii ATCC 19606 after 24 hrs by bacterial proliferation assay; assay type: functional, organism-based; details: ATCC 19606 = CIP 70.34 = JCM 6841, 24 h; summary of the method: as §1
# E. coli GroEL/ES [13] = molecular target: T2, E. coli GroEL/ES; test: Inhibition of Escherichia coli GroEL expressed in Escherichia coli DH5alpha/Escherichia coli GroES expressed in Escherichia coli BL21 (DE3) assessed as reduction in GroEL/GroES-mediated denatured rhodanese refolding after 45 mins by spectrometric analysis; summary of the method: as §3
# HSP60/HSP10 = HSP60/HSP10 (Homo sapiens, UniProt P10809); test: Inhibition of human N-terminal octa-His-tagged HSP60 expressed in Escherichia coli Rosetta(DE3) pLysS/human HSP10 expressed in Escherichia coli Rosetta(DE3) assessed as reduction in HSP60/HSP10-mediated denatured MDH refolding after 40 to 60 mins by spectrometric analysis
# Chain of HSP60/HSP10 (P10809 whole entry): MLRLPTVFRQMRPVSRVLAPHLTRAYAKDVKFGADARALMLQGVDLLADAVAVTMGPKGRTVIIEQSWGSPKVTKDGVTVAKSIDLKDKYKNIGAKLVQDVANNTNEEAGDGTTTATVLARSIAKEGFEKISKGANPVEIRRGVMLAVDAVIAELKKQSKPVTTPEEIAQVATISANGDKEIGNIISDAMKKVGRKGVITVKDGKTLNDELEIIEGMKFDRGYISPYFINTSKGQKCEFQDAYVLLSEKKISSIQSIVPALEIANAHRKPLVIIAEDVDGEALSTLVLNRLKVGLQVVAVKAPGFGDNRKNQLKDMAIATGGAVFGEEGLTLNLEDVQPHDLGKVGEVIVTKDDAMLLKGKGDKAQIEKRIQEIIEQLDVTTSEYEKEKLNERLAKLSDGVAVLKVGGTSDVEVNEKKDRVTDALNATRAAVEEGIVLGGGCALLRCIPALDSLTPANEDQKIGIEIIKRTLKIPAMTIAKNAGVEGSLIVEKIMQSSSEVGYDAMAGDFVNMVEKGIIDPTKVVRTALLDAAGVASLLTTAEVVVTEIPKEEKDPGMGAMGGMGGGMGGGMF
# Chain of HSP60/HSP10 (P61604 whole entry, further chain): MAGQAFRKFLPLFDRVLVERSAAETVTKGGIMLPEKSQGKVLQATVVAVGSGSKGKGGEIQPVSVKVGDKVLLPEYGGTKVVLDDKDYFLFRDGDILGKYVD
# Summary of the method: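 Human HSP60/10 refolding of denatured MDH, run the same way as the GroEL/ES-dMDH assay. A binary complex of chaperonin and denatured MDH is formed, and refolding is started with ATP and HSP10. MDH activity is the read-out. DMSO is the negative control. IC50 values from replicate curves are log-averaged after ROUT outlier screening.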
# Staphylococcus aureus [14] = test: Antibacterial activity against methicillin-resistant Staphylococcus aureus ATCC BAA-44 precultured for 24 hrs passage with compound followed by subculture in presence of compound for 12 days serial passage; assay type: functional, organism-based
# Summary of the method: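 Cells from the first well with OD600 >0.2 were sub-cultured 24 h in a fresh compound dilution series. Serial passage ran for 12 days, with EC50 determined after each passage. Averages are from triplicate analyses.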
SMILES,CC50 (HEK293) [µM],EC50 (Klebsiella pneumoniae) [µM],selectivity ratio [1],EC50 (Pseudomonas aeruginosa) [µM],EC50 (Staphylococcus aureus [2]) [µM],EC50 (Staphylococcus aureus [3]) [µM],EC50 (Enterococcus faecium) [µM],IC50 [4] [µM],selectivity ratio [5],EC50 (Staphylococcus aureus [6]) [µM],EC50 (Staphylococcus aureus [7]) [µM],Ratio EC50 (Staphylococcus aureus [8]),IC50 [9] [µM],EC50 (Staphylococcus aureus [10]) [µM],EC50 (Enterobacter cloacae) [µM],IC50 (E. coli GroEL/ES [11]) [µM],CC50 [12] [µM],EC50 (Acinetobacter baumannii) [µM],IC50 (E. coli GroEL/ES [13]) [µM],IC50 (HSP60/HSP10) [µM],further results
O=C(Nc1ccc(Sc2nc3ccccc3s2)cc1)c1cc(Br)cc(Br)c1O,66,> 100,> 50,> 100,0.44,0.44,0.88,> 100,> 50,0.54,2.3,5 - 15,8.4,0.52,> 100,2.7,20,> 100,1.3,,
O=C(Nc1cccc(Cl)c1)c1cc(Br)cc(Br)c1O,18,95,> 50,> 100,,0.66,73,> 100,> 50,,,,27,1.1,78,24,9.2,46,47,,
O=C(Nc1ccccc1)c1cc(Br)cc(Br)c1O [METABROMSALAN],34,> 100,> 50,> 100,,1.2,> 100,> 100,> 50,,,,51,2,> 100,61,25,> 100,> 100,,
CN[C@H](CC(C)C)C(=O)N[C@H]1C(=O)N[C@@H](CC(N)=O)C(=O)N[C@H]2C(=O)N[C@H]3C(=O)N[C@H](C(=O)N[C@H](C(=O)O)c4cc(O)cc(O)c4-c4cc3ccc4O)[C@H](O)c3ccc(c(Cl)c3)Oc3cc2cc(c3O[C@@H]2O[C@H](CO)[C@@H](O)[C@H](O)[C@H]2O[C@H]2C[C@](C)(N)[C@H](O)[C@H](C)O2)Oc2ccc(cc2Cl)[C@H]1O [VANCOMYCIN],> 100,> 100,,> 100,0.67,0.67,0.6,> 100,,0.54,> 100,,> 63,0.52,> 100,> 100,> 100,> 100,> 100,> 100,
O=C(Nc1ccc(Sc2nc3ccccc3s2)c(Cl)c1)c1cccc(Br)c1O,64,> 100,,> 100,0.45,0.45,24,> 100,,1,5.6,5 - 15,> 63,0.71,> 100,9.5,19,2.9,3.8,,
O=C(Nc1cccc(Cl)c1)c1cc(Br)ccc1O,15,> 100,,> 100,0.46,0.46,> 100,> 100,,0.44,6.9,5 - 15,> 63,0.53,> 100,> 100,4.1,> 100,> 100,> 100,Activity (Staphylococcus aureus [14]): Active
O=C(Nc1ccc(Sc2nc3ccccc3s2)c(Cl)c1)c1cc(Br)cc(Br)c1O,76,> 100,> 50,> 100,0.36,0.36,0.52,> 100,> 50,0.72,2.4,5 - 15,6.8,0.55,> 100,,14,66,1.5,,Activity (Staphylococcus aureus [14]): Active
COc1c(Br)cc(Br)cc1C(=O)Nc1ccccc1,> 100,> 100,,> 100,,> 100,> 100,> 100,,,,,> 63,> 100,> 100,> 100,> 100,> 100,> 100,> 100,
O=C(Nc1ccc(Sc2nc3ccccc3s2)c(Cl)c1)c1cc(Br)ccc1O,45,> 100,,> 100,,0.12,15,> 100,,,,,> 63,0.17,> 100,37,14,> 100,11,> 100,
O=C(Nc1ccc(Sc2nc3ccccc3s2)cc1)c1ccccc1O,74,> 100,,> 100,0.2,0.2,67,> 100,,0.91,2,5 - 15,> 63,0.41,> 100,40,33,> 100,87,> 100,
COc1c(Br)cccc1C(=O)Nc1ccccc1,> 100,> 100,,> 100,,> 100,> 100,> 100,,,,,> 63,> 100,> 100,> 100,> 100,> 100,> 100,> 100,
COc1c(Br)cc(Br)cc1C(=O)Nc1ccc(Sc2nc3ccccc3s2)cc1,> 100,> 100,,> 100,,> 100,> 100,> 100,,,,,> 63,> 100,> 100,> 100,> 100,> 100,> 100,> 100,
